Tests used:
[1] = tested on: Human immunodeficiency virus 1; assay: Antiviral activity against wild-type HIV-1 NL4-3 infected in human TZM-bl cells using virus particles harvested from 18 hrs drug-treated HEK293T cells harboring viral transfection assessed as reduction in viral infection measured after 48 hrs in TZM-bl cells by luciferase based assay; type: functional, organism-based; details: Human immunodeficiency virus 1, NL4-3, TZM-bl
[2] = (§1) Binding affinity to drug-resistant HIV-1 protease I13V/G16E/V32I/L33F/K45I/M46I/V82F/I84V/A71V/L76V/I54L mutant expressed in Escherichia coli TAP-106 cells assessed as inhibition constant using a EDANS/DABCYL FRET-peptide substrate preincubated for 1 hr followed by substrate addition measured after 1 hr by fluorogenic assay; set-up: species or system Human immunodeficiency virus 1
Protease [3] = target: Protease (Human immunodeficiency virus 1, UniProt Q9YQ12, A71V/I50V); assay: Binding affinity to drug-resistant HIV-1 protease I50V/A71V mutant expressed in Escherichia coli TAP-106 cells assessed as inhibition constant using a EDANS/DABCYL FRET-peptide substrate preincubated for 1 hr followed by substrate addition measured after 1 hr by fluorogenic assay
Protease [4] = target: Protease (Human immunodeficiency virus 1, UniProt Q9YQ12, I84V); assay: Binding affinity to drug-resistant HIV-1 protease I84V mutant expressed in Escherichia coli TAP-106 cells assessed as inhibition constant using a EDANS/DABCYL FRET-peptide substrate preincubated for 1 hr followed by substrate addition measured after 1 hr by fluorogenic assay
[5] = as §1, with “I13V/G16E/V32I/L33F/K45I/M46I/V82F/I84V/A71V/L76V” for “I13V/G16E/V32I/L33F/K45I/M46I/V82F/I84V/A71V/L76V/I54L”; set-up: species or system Human immunodeficiency virus 1
[6] = as §1, with “I13V/G16E/V32I/L33F/K45I/M46I/V82F/I84V” for “I13V/G16E/V32I/L33F/K45I/M46I/V82F/I84V/A71V/L76V/I54L”; set-up: species or system Human immunodeficiency virus 1
HEK-293T = assay: (§2) Cytotoxicity against HEK293T cells incubated for 48 hrs by absorbance based assay; type: toxicity, cell-based; details: human, hek-293t, 48 h
in vitro = details: human
TZM = assay: Cytotoxicity against human TZM-bl cells incubated for 48 hrs by absorbance based assay; type: toxicity, cell-based
[7] = as §2; type: toxicity, cell-based, HEK-293T; details: human, HEK293T cells
[8] = tested on: Human immunodeficiency virus 1; assay: Antiviral activity against drug-resistant HIV-1 harboring protease L10I/V11I/I13V/K14R/A22V/E35D/M36I/N37D/G48M/F53L/I54V/I62V/L63P/A71V/T74S/V82A/I84V/T91S/Q92K mutant infected in human TZM-bl cells using virus particles harvested from 24 hrs drug-treated human CEM cells infected with virus assessed as reduction in viral infection measured after 48 hrs in TZM-bl cells by Firefly luciferase based …; type: functional, organism-based; details: Human immunodeficiency virus 1, TZM-bl
[9] = tested on: Human immunodeficiency virus 1; assay: (§3) Antiviral activity against wild-type HIV-1 NL4-3 infected in human TZM-bl cells using virus particles harvested from 24 hrs drug-treated human CEM cells infected with virus assessed as reduction in viral infection measured after 48 hrs in TZM-bl cells by Firefly luciferase based assay; type: functional, organism-based; details: Human immunodeficiency virus 1, NL4-3, TZM-bl
Summary of the method: (§4)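 Virus stocks grown by infecting 3 × 10^6 CEM cells with virus at 37 °C for 2–3 h, then RPMI with medium changes every 48 h until CPE. Infected CEM cells plated onto five-fold serial inhibitor dilutions in RPMI (top 100 μM).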

[10] = tested on: Human immunodeficiency virus 1; assay: as §3, with “drug-resistant” for “wild-type”, “harboring Gag mutation/protease I13V/G16E/V32I/L33F/K45I/M46I/A71V/L76V/V82F/I84V mutant” for “NL4-3”; type: functional, organism-based; details: Human immunodeficiency virus 1, TZM-bl; summary of the method: as §4
[11] = tested on: Human immunodeficiency virus 1; assay: as §3, with “drug-resistant” for “wild-type”, “harboring RT mutation/protease I13V/G16E/V32I/L33F/K45I/M46I/A71V/L76V/V82F/I84V mutant” for “NL4-3”; type: functional, organism-based; details: Human immunodeficiency virus 1, TZM-bl; summary of the method: as §4
[12] = tested on: Human immunodeficiency virus 1; assay: as §3, with “drug-resistant” for “wild-type”, “harboring protease L10F/V11I/I13V/V32I/L33F/K43T/M46L/I54L/A71V/V82I/I84V/L89M/T91S/Q92R mutant” for “NL4-3”; type: functional, organism-based; details: Human immunodeficiency virus 1, TZM-bl; summary of the method: as §4
[13] = tested on: Human immunodeficiency virus 1; assay: (§5) Antiviral activity against DRV-resistant HIV-1 infected in human TZM-bl cells using virus particles harvested from 24 hrs drug-treated human CEM cells infected with virus assessed as reduction in viral infection measured after 48 hrs in TZM-bl cells by Firefly luciferase based assay; type: functional, organism-based; details: Human immunodeficiency virus 1, TZM-bl; summary of the method: as §4
[14] = tested on: Human immunodeficiency virus 1; assay: as §5, with “drug-resistant” for “DRV-resistant”, “HIV-1 harboring protease L10F/I15V/M46I/I47V/I50V/F53L/A71V/V82I/I84V/L89T mutant” for “HIV-1”; type: functional, organism-based; details: Human immunodeficiency virus 1, TZM-bl; summary of the method: as §4
[15] = tested on: Human immunodeficiency virus 1; assay: as §5, with “drug-resistant” for “DRV-resistant”, “HIV-1 harboring protease L10F/I13V/L33F/K45R/M46I/I47V/I50V/F53L/I54L/I66F/A71V/T74A/L76S/V82I mutant” for “HIV-1”; type: functional, organism-based; details: Human immunodeficiency virus 1, TZM-bl; summary of the method: as §4

Chain of Protease (Human immunodeficiency virus 1, UniProt Q9YQ12, I84V) (Q9YQ12 entry or part of it I84V): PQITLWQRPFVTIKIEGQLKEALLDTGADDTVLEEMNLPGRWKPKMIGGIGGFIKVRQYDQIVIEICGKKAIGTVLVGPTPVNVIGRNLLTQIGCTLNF
Chain of Protease (Human immunodeficiency virus 1, UniProt Q9YQ12, A71V/I50V) (Q9YQ12 entry or part of it A71V/I50V): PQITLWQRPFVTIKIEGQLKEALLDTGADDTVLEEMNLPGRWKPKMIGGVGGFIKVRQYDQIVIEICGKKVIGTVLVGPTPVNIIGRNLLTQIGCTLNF

Compound	EC50 [1]	Ki [2]	Ki (Protease [3])	Ki (Protease [4])	Ki [5]	Ki [6]	CC50 (HEK-293T)	selectivity ratio (in vitro)	CC50 (TZM)	CC50 at 48 h [7]	EC50 [8]	EC50 [9]	EC50 [10]	EC50 [11]	EC50 [12]	EC50 [13]	EC50 [14]	EC50 [15]
CCOP(=O)(COc1ccc(C[C@H](NC(=O)O[C@H]2CO[C@H]3OCC[C@H]32)[C@H](O)CN(CC(C)C)S(=O)(=O)c2ccc3ncsc3c2)cc1)OCC	10.4 nM	15 nM	< 5 pM	< 5 pM	1.9 nM	0.93 nM	45 µM	4.33	> 100 µM	–	–	–	–	–	–	–	–	–
CCOP(=O)(COc1ccc(C[C@H](NC(=O)O[C@H]2CO[C@H]3OCC[C@H]32)[C@H](O)CN(CC(CC)CC)S(=O)(=O)c2ccc(N)cc2)cc1)OCC	16 nM	106 nM	< 5 pM	< 5 pM	51.6 nM	4.71 nM	44 µM	2.75	96 µM	–	–	–	–	–	–	–	–	–
CCOP(=O)(COc1ccc(C[C@H](NC(=O)O[C@H]2CO[C@H]3OCC[C@H]32)[C@H](O)CN(C[C@@H](C)CC)S(=O)(=O)c2ccc(CO)cc2)cc1)OCC	27.3 nM	103 nM	< 5 pM	< 5 pM	52.9 nM	4.98 nM	–	> 3.66	–	> 100 µM	–	–	–	–	–	–	–	–
CCOP(=O)(COc1ccc(C[C@H](NC(=O)O[C@H]2CO[C@H]3OCC[C@H]32)[C@H](O)CN(CC(CC)CC)S(=O)(=O)c2ccc3c(c2)OCO3)cc1)OCC	3.11 nM	6.9 nM	< 5 pM	< 5 pM	1.6 nM	0.37 nM	21 µM	–	> 100 µM	–	< 10 nM	3 nM	–	–	–	–	–	–
CCOP(=O)(COc1ccc(C[C@H](NC(=O)O[C@H]2CO[C@H]3OCC[C@H]32)[C@H](O)CN(CC(C)C)S(=O)(=O)c2ccc3c(c2)OCO3)cc1)OCC	5.67 nM	63.5 nM	< 5 pM	< 5 pM	4.5 nM	2.2 nM	68 µM	12	> 100 µM	–	–	–	–	–	–	–	–	–
CCOP(=O)(COc1ccc(C[C@H](NC(=O)O[C@H]2CO[C@H]3OCC[C@H]32)[C@H](O)CN(CC(CC)CC)S(=O)(=O)c2ccc(OC)cc2)cc1)OCC	5.15 nM	2.2 nM	< 5 pM	< 5 pM	1.26 nM	0.77 nM	22 µM	–	59 µM	–	< 10 nM	5 nM	38 nM	85 nM	–	–	–	–
CCOP(=O)(COc1ccc(C[C@H](NC(=O)O[C@H]2CO[C@H]3OCC[C@H]32)[C@H](O)CN(C[C@@H](C)CC)S(=O)(=O)c2ccc3c(c2)OCO3)cc1)OCC	–	–	< 5 pM	< 5 pM	–	–	31 µM	–	> 100 µM	–	–	–	–	–	–	–	–	–
CC(C)CN(C[C@@H](O)[C@H](Cc1ccccc1)NC(=O)O[C@H]1CO[C@H]2OCC[C@H]21)S(=O)(=O)c1ccc(N)cc1	7.73 nM	–	–	–	–	–	–	–	–	–	56 nM	8 nM	–	1460 nM	15.8 µM	> 100000 nM	1.87 µM	12.9 µM
CCOP(=O)(COc1ccc(C[C@H](NC(=O)O[C@H]2CO[C@H]3OCC[C@H]32)[C@H](O)CN(CC(C)C)S(=O)(=O)c2ccc(OC)cc2)cc1)OCC	11.8 nM	3.6 nM	< 5 pM	< 5 pM	2.1 nM	0.56 nM	50 µM	4.24	> 100 µM	–	–	–	–	–	–	–	–	–
CCOP(=O)(COc1ccc(C[C@H](NC(=O)O[C@H]2CO[C@H]3OCC[C@H]32)[C@H](O)CN(C[C@@H](C)CC)S(=O)(=O)c2ccc(OC)cc2)cc1)OCC	9.56 nM	10.5 nM	< 5 pM	< 5 pM	3.7 nM	0.78 nM	33 µM	3.45	78 µM	–	–	–	–	–	–	–	–	–
CCOP(=O)(COc1ccc(C[C@H](NC(=O)O[C@H]2CO[C@H]3OCC[C@H]32)[C@H](O)CN(CC(CC)CC)S(=O)(=O)c2ccc3ncsc3c2)cc1)OCC	10.7 nM	3.2 nM	< 5 pM	< 5 pM	0.24 nM	0.25 nM	22 µM	2.06	43 µM	–	–	–	–	–	–	–	–	–
CCOP(=O)(COc1ccc(C[C@H](NC(=O)O[C@H]2CO[C@H]3OCC[C@H]32)[C@H](O)CN(CC(CC)CC)S(=O)(=O)c2ccc(CO)cc2)cc1)OCC	17 nM	81.2 nM	< 5 pM	< 5 pM	32.1 nM	2.2 nM	69 µM	4.06	> 100 µM	–	–	–	–	–	–	–	–	–
CCOP(=O)(COc1ccc(C[C@H](NC(=O)O[C@H]2CO[C@H]3OCC[C@H]32)[C@H](O)CN(C[C@@H](C)CC)S(=O)(=O)c2ccc3ncsc3c2)cc1)OCC	9.93 nM	9.03 nM	< 5 pM	< 5 pM	1.2 nM	1.8 nM	23 µM	2.32	53 µM	–	–	–	–	–	–	–	–	–
CCOP(=O)(COc1ccc(C[C@H](NC(=O)O[C@H]2CO[C@H]3OCC[C@H]32)[C@H](O)CN(C[C@@H](C)CC)S(=O)(=O)c2ccc(N)cc2)cc1)OCC	22.9 nM	259 nM	< 5 pM	< 5 pM	146 nM	13.3 nM	92 µM	4.02	> 100 µM	–	–	–	–	–	–	–	–	–
CCC(CC)CN(C[C@@H](O)[C@H](Cc1ccccc1)NC(=O)O[C@H]1CO[C@H]2OCC[C@H]21)S(=O)(=O)c1ccc2c(c1)OCO2	–	–	–	–	–	–	–	–	–	–	–	6 nM	–	–	5.77 µM	780 nM	6.44 µM	> 100 µM

Source: ChEMBL document CHEMBL5620363, “HIV-1 protease inhibitors with a P1 phosphonate modification maintain potency against drug-resistant variants by increased interactions with flap residues” (Eur J Med Chem, 2023)
